Assay [1] addresses Tyrosyl-DNA phosphodiesterase 1 (Homo sapiens, UniProt Q9NUW8). The assay can be described thus: Inhibition of human recombinant Tdp1 using 5'-[32P]-labeled single-stranded DNA oligonucleotide containing 3'-phosphotyrosine as substrate assessed as prevention of generation of oligonucleotide with free 3'-phosphate after 15 mins by PAGE analysis.
The target of assay [2] is T1, DNA topoisomerase 1 (Homo sapiens) (UniProt P11387).
T1 sequence (whole entry): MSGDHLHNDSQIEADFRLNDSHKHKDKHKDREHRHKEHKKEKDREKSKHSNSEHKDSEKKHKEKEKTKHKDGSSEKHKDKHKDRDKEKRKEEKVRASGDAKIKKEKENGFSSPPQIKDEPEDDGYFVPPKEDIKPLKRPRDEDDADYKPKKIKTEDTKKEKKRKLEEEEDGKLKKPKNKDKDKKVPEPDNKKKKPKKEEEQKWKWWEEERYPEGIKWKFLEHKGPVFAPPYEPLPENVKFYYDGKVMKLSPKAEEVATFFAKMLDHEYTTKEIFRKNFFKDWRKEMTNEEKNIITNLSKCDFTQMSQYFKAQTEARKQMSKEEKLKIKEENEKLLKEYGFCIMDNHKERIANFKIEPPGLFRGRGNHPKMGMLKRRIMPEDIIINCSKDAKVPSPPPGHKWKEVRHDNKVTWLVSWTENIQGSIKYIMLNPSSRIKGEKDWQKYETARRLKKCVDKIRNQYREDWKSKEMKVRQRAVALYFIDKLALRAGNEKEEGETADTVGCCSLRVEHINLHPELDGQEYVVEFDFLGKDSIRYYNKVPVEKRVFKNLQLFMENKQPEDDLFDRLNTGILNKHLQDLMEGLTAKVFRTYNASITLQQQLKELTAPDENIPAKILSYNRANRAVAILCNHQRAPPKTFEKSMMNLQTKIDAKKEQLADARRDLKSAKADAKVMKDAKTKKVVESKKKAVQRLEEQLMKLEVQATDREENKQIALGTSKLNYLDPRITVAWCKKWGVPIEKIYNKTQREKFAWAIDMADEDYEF
The assay can be described thus: Inhibition of human recombinant Top1-mediated DNA cleavage by polyacrylamide gel electrophoresis relative to camptothecin. More on the design: concentration or dose not given beside the values. An outline of the steps: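 Baculovirus-purified human recombinant Top1 was incubated for 20 min at 25 °C, with compounds at various concentrations, with about 2 nM of a 117-bp oligonucleotide 3′-end-labeled with [α-³²P]dGTP. Reactions were stopped with 0.5% SDS and run on 20% denaturing PAGE. Cleavage bands were phosphorimaged and graded semiquantitatively against 1 μM camptothecin.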

One may read the IC50 as the midpoint of a concentration-inhibition curve. Broadly, the inhibition is the percentage by which the read-out fell short of the control.

Calls of active or inactive are those of the source. The calls are words filed in the database; no cut-off is given here.

Sequence of Tyrosyl-DNA phosphodiesterase 1 (Q9NUW8 whole entry): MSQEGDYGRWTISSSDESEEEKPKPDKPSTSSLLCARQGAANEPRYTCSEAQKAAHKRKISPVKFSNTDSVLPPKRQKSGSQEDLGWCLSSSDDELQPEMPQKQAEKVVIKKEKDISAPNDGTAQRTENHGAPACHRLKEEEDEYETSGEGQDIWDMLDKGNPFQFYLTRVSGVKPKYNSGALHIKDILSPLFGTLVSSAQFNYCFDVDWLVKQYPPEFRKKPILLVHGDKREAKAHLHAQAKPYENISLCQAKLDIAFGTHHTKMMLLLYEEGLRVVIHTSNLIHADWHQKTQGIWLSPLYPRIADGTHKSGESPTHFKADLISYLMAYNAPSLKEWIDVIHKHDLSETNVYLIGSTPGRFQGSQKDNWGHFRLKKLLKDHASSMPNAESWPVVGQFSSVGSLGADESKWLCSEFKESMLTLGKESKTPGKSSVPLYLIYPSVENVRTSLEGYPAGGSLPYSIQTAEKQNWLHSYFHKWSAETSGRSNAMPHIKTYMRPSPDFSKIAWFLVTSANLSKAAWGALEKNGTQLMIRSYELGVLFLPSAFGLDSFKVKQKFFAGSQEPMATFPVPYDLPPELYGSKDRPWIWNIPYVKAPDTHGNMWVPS

For the compound `O=C1c2ccccc2-c2c1c1ccccc1c(=O)n2CCCCCCCCCCn1c2c(c3ccccc3c1=O)C(=O)c1ccccc1-2`, in assay [1], the IC50 is more than 111 µM.

`O=C1c2ccccc2-c2c1c1ccccc1c(=O)n2CCNS(=O)(=O)c1ccccc1`: the IC50 in assay [1] was more than 111 µM. In assay [2], the inhibition result was “inactive”.

Take `CS(=O)(=O)NCCCCCCn1c2c(c3ccccc3c1=O)C(=O)c1ccccc1-2`: the IC50 in assay [1] is more than 111 µM. Besides, the inhibition entry in assay [2] was “inactive”. In the same order, the values of `CS(=O)(=O)NCCCCCCCCn1c2c(c3ccccc3c1=O)C(=O)c1ccccc1-2` are more than 111 µM and “inactive”. In the same order, the values of `O=C1c2ccccc2-c2c1c1ccccc1c(=O)n2CCCCCCCCCCCCNS(=O)(=O)c1ccc(Br)cc1` are more than 111 µM and “inactive”. In the same order, the values of `Cc1ccc(S(=O)(=O)NCCCCCCCCCCCn2c3c(c4ccccc4c2=O)C(=O)c2ccccc2-3)cc1` are more than 111 µM and “inactive”. `Cc1ccc(S(=O)(=O)OCCCCCn2c3c(c4ccccc4c2=O)C(=O)c2ccccc2-3)cc1`: the IC50 in assay [1] was more than 111 µM.

For `Cc1ccc(S(=O)(=O)NCCCCCn2c3c(c4ccccc4c2=O)C(=O)c2ccccc2-3)cc1`, the half-maximal inhibitory concentration (IC50) in assay [1] is more than 111 µM. Further, the inhibition result in assay [2] was “inactive”. On the same counts, the results for `CS(=O)(=O)NCCCCCCCCCCCCn1c2c(c3ccccc3c1=O)C(=O)c1ccccc1-2` are more than 111 µM and “inactive”. On the same counts, the results for `O=C1c2ccccc2-c2c1c1ccccc1c(=O)n2CCCCCNS(=O)(=O)c1ccccc1` are more than 111 µM and “inactive”.

Regarding `O=C1c2ccccc2-c2c1c1ccccc1c(=O)n2CCCCCCCCCNS(=O)(=O)c1ccc(Br)cc1`, the half-inhibitory concentration (IC50) in assay [1] was more than 111 µM. The inhibition entry in assay [2] is “inactive”. On the same counts, the results for `O=C1c2ccccc2-c2c1c1ccccc1c(=O)n2CCCCCCCCNS(=O)(=O)c1ccccc1` are more than 111 µM and “inactive”. On the same counts, the results for `O=C1c2ccccc2-c2c1c1ccccc1c(=O)n2CCCCCCCNS(=O)(=O)c1ccccc1` are more than 111 µM and “inactive”. `O=C1c2ccccc2-c2c1c1ccccc1c(=O)n2CCCCNS(=O)(=O)c1ccccc1`: in assay [1], the IC50 was more than 111 µM. Further, the inhibition result in assay [2] was “inactive”.

For `O=C1c2ccccc2-c2c1c1ccccc1c(=O)n2CCCCCCCCCNS(=O)(=O)c1ccccc1`, in assay [1], the IC50 was more than 111 µM. Further, in assay [2], the inhibition entry is “inactive”. Take `Cc1ccc(S(=O)(=O)NCCCn2c3c(c4ccccc4c2=O)C(=O)c2ccccc2-3)cc1`: the IC50 in assay [1] was more than 111 µM. In addition, in assay [2], the inhibition result is “inactive”. On the same counts, the results for `Cc1ccc(S(=O)(=O)NCCCCCCCCCCCCn2c3c(c4ccccc4c2=O)C(=O)c2ccccc2-3)cc1` are more than 111 µM and “inactive”.

Turning to `CS(=O)(=O)NCCCCCCCn1c2c(c3ccccc3c1=O)C(=O)c1ccccc1-2`, the IC50 in assay [1] is more than 111 µM. The inhibition result in assay [2] was “inactive”.

For `Cc1ccc(S(=O)(=O)NCCCCCCCCCn2c3c(c4ccccc4c2=O)C(=O)c2ccccc2-3)cc1`, in assay [1], the IC50 is more than 111 µM. Further, in assay [2], the inhibition entry was “inactive”. Regarding `O=C1c2ccccc2-c2c1c1ccccc1c(=O)n2CCCNS(=O)(=O)c1ccc(Br)cc1`, the IC50 in assay [1] was more than 111 µM. In addition, the inhibition result in assay [2] was “inactive”.

With `O=C1c2ccccc2-c2c1c1ccccc1c(=O)n2CCCCCCCCCCNS(=O)(=O)c1ccccc1`, in assay [1], the IC50 was more than 111 µM. The inhibition result in assay [2] is “inactive”.

For the compound `Cc1ccc(S(=O)(=O)NCCCCCCCCn2c3c(c4ccccc4c2=O)C(=O)c2ccccc2-3)cc1`, in assay [1], the IC50 was more than 111 µM. Also, in assay [2], the inhibition result was “inactive”. Consider `O=C1c2ccccc2-c2c1c1ccccc1c(=O)n2CCCCCCCCCCCCNS(=O)(=O)c1ccccc1`, for which the concentration for half-maximal inhibition (IC50) in assay [1] was more than 111 µM. Besides, in assay [2], the inhibition result was “inactive”. Turning to `O=C1c2ccccc2-c2c1c1ccccc1c(=O)n2CCCCCO`, the IC50 in assay [1] is more than 111 µM. Still for that read-out and setting: the result for `O=C1c2ccccc2-c2c1c1ccccc1c(=O)n2CCCO` reads more than 111 µM.

For the compound `O=C1c2ccccc2-c2c1c1ccccc1c(=O)n2CCCCCCNS(=O)(=O)c1ccc(Br)cc1`, in assay [1], the IC50 was more than 111 µM. For the same compound, the inhibition result in assay [2] was “inactive”. `Cc1ccc(S(=O)(=O)OCCCCn2c3c(c4ccccc4c2=O)C(=O)c2ccccc2-3)cc1`: the IC50 in assay [1] was more than 111 µM.

For `CS(=O)(=O)NCCn1c2c(c3ccccc3c1=O)C(=O)c1ccccc1-2`, in assay [1], the IC50 is more than 111 µM. Besides, the inhibition entry in assay [2] was “inactive”. As to `CS(=O)(=O)NCCCCCCCCCn1c2c(c3ccccc3c1=O)C(=O)c1ccccc1-2`, the IC50 in assay [1] was more than 111 µM. Further, in assay [2], the inhibition result is “inactive”.

Regarding `CS(=O)(=O)NCCCCCn1c2c(c3ccccc3c1=O)C(=O)c1ccccc1-2`, in assay [1], the IC50 is more than 111 µM. The inhibition entry in assay [2] is “inactive”. Turning to `CS(=O)(=O)NCCCn1c2c(c3ccccc3c1=O)C(=O)c1ccccc1-2`, in assay [1], the IC50 was more than 111 µM. In assay [2], the inhibition result is “inactive”. In the same order, the values of `O=C1c2ccccc2-c2c1c1ccccc1c(=O)n2CCCCCCCCCCCNS(=O)(=O)c1ccc(Br)cc1` are more than 111 µM and “inactive”. On the same counts, the results for `Cc1ccc(S(=O)(=O)NCCn2c3c(c4ccccc4c2=O)C(=O)c2ccccc2-3)cc1` are more than 111 µM and “inactive”. Consider `O=C1c2ccccc2-c2c1c1ccccc1c(=O)n2CCCCCCCCCCCCn1c2c(c3ccccc3c1=O)C(=O)c1ccccc1-2`, for which the IC50 in assay [1] is more than 111 µM. With `CS(=O)(=O)NCCCCCCCCCCn1c2c(c3ccccc3c1=O)C(=O)c1ccccc1-2`, the IC50 in assay [1] is more than 111 µM. The inhibition result in assay [2] is “inactive”. For the compound `Cc1ccc(S(=O)(=O)OCCCCCCn2c3c(c4ccccc4c2=O)C(=O)c2ccccc2-3)cc1`, the IC50 in assay [1] is more than 111 µM. `Cc1ccc(S(=O)(=O)NCCCCCCCn2c3c(c4ccccc4c2=O)C(=O)c2ccccc2-3)cc1`: the concentration for half-maximal inhibition (IC50) in assay [1] is more than 111 µM. Moreover, in assay [2], the inhibition result is “inactive”. As for `O=C1c2ccccc2-c2c1c1ccccc1c(=O)n2CCCNCCCNCCCn1c2c(c3ccccc3c1=O)C(=O)c1ccccc1-2`, the IC50 in assay [1] is 1.52 µM. Moreover, the inhibition in assay [2] (concentration not given here) was found to be 100%. On to `Cc1ccc(S(=O)(=O)NCCCCn2c3c(c4ccccc4c2=O)C(=O)c2ccccc2-3)cc1`, for which the IC50 in assay [1] was more than 111 µM. Also, the inhibition result in assay [2] is “inactive”. Turning to `CS(=O)(=O)NCCCCn1c2c(c3ccccc3c1=O)C(=O)c1ccccc1-2`, in assay [1], the IC50 is more than 111 µM. Further, the inhibition result in assay [2] is “inactive”. On the same counts, the results for `Cc1ccc(S(=O)(=O)NCCCCCCCCCCn2c3c(c4ccccc4c2=O)C(=O)c2ccccc2-3)cc1` are more than 111 µM and “inactive”.

With `O=C1c2ccccc2-c2c1c1ccccc1c(=O)n2CCCCO`, in assay [1], the half-inhibitory concentration (IC50) is more than 111 µM.

`O=C1c2ccccc2-c2c1c1ccccc1c(=O)n2CCO`: the IC50 in assay [1] was more than 111 µM.

For `O=C1c2ccccc2-c2c1c1ccccc1c(=O)n2CCCCCCCCCCCn1c2c(c3ccccc3c1=O)C(=O)c1ccccc1-2`, in assay [1], the IC50 was more than 111 µM. In the case of `Cc1ccc(S(=O)(=O)OCCCCCCCn2c3c(c4ccccc4c2=O)C(=O)c2ccccc2-3)cc1`, the 50% inhibitory concentration (IC50) in assay [1] is more than 111 µM. Turning to `Cc1ccc(S(=O)(=O)OCCCn2c3c(c4ccccc4c2=O)C(=O)c2ccccc2-3)cc1`, the IC50 in assay [1] is more than 111 µM.

For the origin of these results see ChEMBL document CHEMBL2057156, “Synthesis and biological evaluation of the first dual tyrosyl-DNA phosphodiesterase I (Tdp1)-topoisomerase I (Top1) inhibitors” (J Med Chem, 2012).
